From ChEMBL document CHEMBL4145680, “Tau-Centric Multitarget Approach for Alzheimer's Disease: Development of First-in-Class Dual Glycogen Synthase Kinase 3β and Tau-Aggregation Inhibitors” (J Med Chem, 2018)
The source made the active and inactive calls.

Key:
[1] = molecular target: T1, Glycogen synthase kinase-3 beta (Homo sapiens, UniProt P49841); assay: Inhibition of GSK3beta (unknown origin) using GS-2 peptide substrate incubated for 30 mins by kinase-Glo luminescent assay
In short: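 Human recombinant GSK-3β, 20 ng, in 50 mM HEPES pH 7.5 with 1 mM EDTA, 1 mM EGTA and Mg acetate. Incubated 30 min at 30 °C, then Kinase-Glo luminescence read after 10 min. Activity scaled between no-inhibitor and full-inhibition reference controls.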
Target sequence in this assay (P49841 whole entry): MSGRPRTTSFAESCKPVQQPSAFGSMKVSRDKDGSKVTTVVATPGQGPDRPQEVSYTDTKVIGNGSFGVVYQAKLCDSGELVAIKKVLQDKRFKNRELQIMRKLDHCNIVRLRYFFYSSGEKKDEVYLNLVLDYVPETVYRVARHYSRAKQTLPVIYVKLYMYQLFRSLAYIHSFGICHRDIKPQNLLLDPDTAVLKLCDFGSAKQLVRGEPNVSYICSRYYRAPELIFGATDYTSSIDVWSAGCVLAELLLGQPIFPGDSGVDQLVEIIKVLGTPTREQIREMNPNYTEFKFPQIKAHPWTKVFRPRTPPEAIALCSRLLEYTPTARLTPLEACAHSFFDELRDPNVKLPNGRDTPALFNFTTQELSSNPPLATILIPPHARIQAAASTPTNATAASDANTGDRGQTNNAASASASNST

[2] = molecular target: T1, Glycogen synthase kinase-3 beta; assay: Inhibition of GSK3beta (unknown origin) at 10 uM using GS-2 peptide substrate incubated for 30 mins by kinase-Glo luminescent assay
In short: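 Human recombinant GSK-3β, 20 ng, in 50 mM HEPES pH 7.5 with 1 mM EDTA, 1 mM EGTA and Mg acetate. Substrate prephosphorylated GS-2 peptide 25 µM with 1 µM ATP; DMSO ≤1%. Incubated 30 min at 30 °C, then Kinase-Glo luminescence read after 10 min. Activity scaled between no-inhibitor and full-inhibition reference controls.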
Target sequence in this assay (P49841 whole entry, looked up): as the sequence (P49841 whole entry) above

[3] = Permeability in pH 7.4 PBS incubated for 2.5 hrs by PAMPA-BBB assay; format: ADME; details: read-out: permeability
In short: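 PAMPA-BBB: donor filter coated with porcine brain lipid in dodecane (20 mg/mL). Compounds in PBS pH 7.4/EtOH 70:30, acceptor filled with the same. Sandwich incubated 2.5 h at 25 °C, then donor and acceptor concentrations measured by UV at 3–5 wavelengths, 3 wells, two runs. Ten reference drugs included for validation.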

[4] = Hepatotoxicity in human HepG2 cells assessed as reduction in cell viability incubated for 24 hrs by MTT assay; format: toxicity, cell-based; details: hepg2, 24 h
In short: (§1)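 HepG2 cells grown in DMEM with 10% FBS at 37 °C, 5% CO2, seeded at 0.5 × 10^5 cells/well and left 24 h. Exposed in serum-free DMEM for 24 h (concentrations listed as 0, 10, 25, 50 µM; elsewhere 0, 5, 25, 50 µM). MTT 0.1 mg/mL for 10 min at 37 °C in the dark. Formazan dissolved in Tris/Triton X-100, A570. Mean ± SE of ≥3 experiments in triplicate; reported as % of control.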

[5] = tested on: Cerebellar granule neurone; assay: Neurotoxicity in rat primary cerebellar granule neurons assessed as reduction in cell viability at 5 uM incubated for 24 hrs by MTT assay; format: toxicity
In short: (§2)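 Cerebellar granule neurons from 7-day-old rat pups, plated on poly-L-lysine at 3 × 10^5 cells/well in BME with FBS and 25 mM KCl. Cytosine arabinoside 10 µM added at 16 h. At 7 days in vitro, switched to serum-free BME with 25 mM KCl and treated 24 h at 0, 5, 25 or 50 µM. MTT 0.1 mg/mL for 20 min at 37 °C, A570. Mean ± SE of ≥3 experiments in triplicate, as % of control.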

[6] = Hepatotoxicity in human HepG2 cells assessed as reduction in cell viability at 5 to 50 uM incubated for 24 hrs by MTT assay; format: toxicity, cell-based; details: hepg2, 24 h; in short: as §1
[7] = molecular target: Casein kinase I isoform delta (Homo sapiens) (UniProt P48730); assay: Inhibition of human recombinant CK1delta at 10 uM incubated for 60 mins by Kinase-Glo assay
In short: (§3)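 Human recombinant CK1δ or CK1ε, 16 ng, in 50 mM HEPES pH 7.5 with 10 mM MgCl2, 1 mM EGTA and Brij-35. Substrate 0.1% casein with 4 µM ATP; compound diluted to 10 µM before addition, DMSO ≤1%. Incubated 60 min at 30 °C, then Kinase-Glo luminescence read. Inhibition relative to no-inhibitor activity; mean of two experiments.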

[8] = tested on: Cerebellar granule neurone; assay: Neurotoxicity in rat primary cerebellar granule neurons assessed as reduction in cell viability at 50 uM incubated for 24 hrs by MTT assay; format: toxicity; in short: as §2
[9] = molecular target: T1, Glycogen synthase kinase-3 beta; assay: Inhibition of okadaic acid-induced GSK-3beta-mediated tau hyperphosphorylation in human SH-SY5Y cells assessed as increase in cell viability pre-incubated for 1 hr before okadaic acid stimulation for 24 hrs by MTT assay; format: cell-based
In short: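 SH-SY5Y cells grown in DMEM with 10% FBS, seeded at 60000 per well and used 48 h later. Compound given 1 h before 30nM okadaic acid, then 24 h incubation. Viability by MTT, 0.5mg/mL for at least 4 h, formazan dissolved in DMSO, absorbance at 595 nm. Expressed relative to control (=100); n=6 from three independent experiments.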
Target sequence in this assay (P49841 whole entry, looked up): as the sequence (P49841 whole entry) above

[10] = tested on: Cerebellar granule neurone; assay: Neurotoxicity in rat primary cerebellar granule neurons assessed as reduction in cell viability at 5 to 25 uM incubated for 24 hrs by MTT assay; format: toxicity; in short: as §2
[11] = molecular target: T1, Glycogen synthase kinase-3 beta; assay: Inhibition of GSK3beta (unknown origin) pre-incubated for 30 mins followed by ULight-GS (Ser641/pSer657) peptide substrate addition and measured after 1 hr by TR-FRET assay
Target sequence in this assay (P49841 whole entry): as above

[12] = molecular target: Casein kinase I isoform epsilon (Homo sapiens) (UniProt P49674); assay: Inhibition of human recombinant CK1epsilon at 10 uM incubated for 60 mins by Kinase-Glo assay; in short: as §3
[13] = molecular target: T1, Glycogen synthase kinase-3 beta; assay: Inhibition of GSK3beta (unknown origin) at 10 uM
In short: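 Human recombinant GSK-3β (20 ng) with 25 µM GS-2 prephosphorylated peptide and 1 µM ATP in 50 mM HEPES pH 7.5, 1 mM EDTA, 1 mM EGTA, Mg acetate. DMSO at most 1%. 30 min at 30 °C; reaction stopped with Kinase-Glo, luminescence read after 10 min. Activity scaled between no inhibitor and full inhibition by a reference inhibitor.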
Target sequence in this assay (P49841 whole entry, looked up): as the sequence (P49841 whole entry) above

[14] = Inhibition of AcPHF6 peptide aggregation in pH 7.4 phosphate buffer at 20 uM by CD Spectroscopy
[15] = Inhibition of AcPHF6 peptide aggregation in pH 7.4 phosphate buffer at 10 uM by atomic force microscopy
In short: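 AcPHF6 500 µM in water diluted to 50 µM in 50 mM phosphate pH 7.4, ±10 µM compound, no ThT. Incubated 80 min at 25 °C with 10 s shaking at 400 rpm each minute. Ultrafiltered (30 kDa cut-off), buffer exchanged to water, and the retained high-MW fraction adsorbed on mica. Imaged by PeakForce tapping-mode AFM.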

[16] = molecular target: CDC7/DBF4 (Cell division cycle 7-related protein kinase/Activator of S phase kinase) (Homo sapiens) (UniProt Q9UBU7+O00311); assay: Inhibition of CDC7/Dbf4 (unknown origin) at 10 uM incubated for 60 mins by Kinase-Glo assay; format: protein-complex assay; details: in the assay text read “ADP-Glo assay” for “Kinase-Glo assay”
In short: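 CDC7/DBF4 enzyme, 25 ng/well, with 10 µM ATP (final) and PDKtide substrate. Incubated 60 min at room temperature. ADP-Glo reagent added for 40 min, then detection reagent for 30 min, and luminescence read. Inhibition calculated relative to the no-inhibitor maximum.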

[17] = molecular target: T1, Glycogen synthase kinase-3 beta; assay: Competitive inhibition of GSK3beta (unknown origin) at 10 uM using fixed level of GS-2 peptide substrate and varying ATP levels incubated for 30 mins by kinase-Glo luminescent assay
In short: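 Human recombinant GSK-3β, 20 ng per reaction, in HEPES pH 7.5 buffer with EDTA, EGTA and Mg acetate. GS-2 prephosphorylated peptide held at 25 µM; ATP varied from 1 to 50 µM along with inhibitor level. 30 min at 30 °C, then Kinase-Glo luminescence read after 10 min. Lineweaver–Burk double-reciprocal analysis; means of two experiments, each run in triplicate.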
Target sequence in this assay (P49841 whole entry, looked up): as the sequence (P49841 whole entry) above

Casein kinase I isoform epsilon (Homo sapiens), sequence (P49674 whole entry, looked up, canonical isoform): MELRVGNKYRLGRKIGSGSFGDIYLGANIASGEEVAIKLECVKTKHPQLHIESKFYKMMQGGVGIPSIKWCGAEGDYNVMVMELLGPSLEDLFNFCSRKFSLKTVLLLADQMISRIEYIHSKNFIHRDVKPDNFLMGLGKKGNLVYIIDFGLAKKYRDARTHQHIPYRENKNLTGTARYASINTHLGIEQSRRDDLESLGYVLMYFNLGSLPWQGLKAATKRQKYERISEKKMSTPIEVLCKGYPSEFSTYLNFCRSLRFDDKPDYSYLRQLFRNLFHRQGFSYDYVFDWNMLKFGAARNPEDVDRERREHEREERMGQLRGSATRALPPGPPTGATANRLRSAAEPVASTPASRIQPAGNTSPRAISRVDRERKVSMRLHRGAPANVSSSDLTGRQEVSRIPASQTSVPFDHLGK
CDC7/DBF4 (Cell division cycle 7-related protein kinase/Activator of S phase kinase) (Homo sapiens), sequence (O00311 whole entry, looked up): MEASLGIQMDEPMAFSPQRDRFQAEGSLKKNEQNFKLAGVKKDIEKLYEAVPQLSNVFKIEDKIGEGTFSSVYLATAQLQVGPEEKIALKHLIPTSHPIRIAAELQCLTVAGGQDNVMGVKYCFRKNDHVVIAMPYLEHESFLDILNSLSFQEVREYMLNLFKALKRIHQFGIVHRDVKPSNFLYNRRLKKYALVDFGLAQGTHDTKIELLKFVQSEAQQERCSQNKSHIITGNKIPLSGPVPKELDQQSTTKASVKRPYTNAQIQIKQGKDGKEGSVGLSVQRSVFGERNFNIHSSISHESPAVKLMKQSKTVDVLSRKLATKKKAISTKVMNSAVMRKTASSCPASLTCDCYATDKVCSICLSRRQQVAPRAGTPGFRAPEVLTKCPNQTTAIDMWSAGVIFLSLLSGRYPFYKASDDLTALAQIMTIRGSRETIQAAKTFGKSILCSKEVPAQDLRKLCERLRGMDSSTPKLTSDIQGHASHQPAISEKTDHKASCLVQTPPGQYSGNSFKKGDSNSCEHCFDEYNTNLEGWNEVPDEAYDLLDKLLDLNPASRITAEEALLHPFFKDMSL
CDC7/DBF4 (Cell division cycle 7-related protein kinase/Activator of S phase kinase) (Homo sapiens), sequence (Q9UBU7 whole entry, looked up): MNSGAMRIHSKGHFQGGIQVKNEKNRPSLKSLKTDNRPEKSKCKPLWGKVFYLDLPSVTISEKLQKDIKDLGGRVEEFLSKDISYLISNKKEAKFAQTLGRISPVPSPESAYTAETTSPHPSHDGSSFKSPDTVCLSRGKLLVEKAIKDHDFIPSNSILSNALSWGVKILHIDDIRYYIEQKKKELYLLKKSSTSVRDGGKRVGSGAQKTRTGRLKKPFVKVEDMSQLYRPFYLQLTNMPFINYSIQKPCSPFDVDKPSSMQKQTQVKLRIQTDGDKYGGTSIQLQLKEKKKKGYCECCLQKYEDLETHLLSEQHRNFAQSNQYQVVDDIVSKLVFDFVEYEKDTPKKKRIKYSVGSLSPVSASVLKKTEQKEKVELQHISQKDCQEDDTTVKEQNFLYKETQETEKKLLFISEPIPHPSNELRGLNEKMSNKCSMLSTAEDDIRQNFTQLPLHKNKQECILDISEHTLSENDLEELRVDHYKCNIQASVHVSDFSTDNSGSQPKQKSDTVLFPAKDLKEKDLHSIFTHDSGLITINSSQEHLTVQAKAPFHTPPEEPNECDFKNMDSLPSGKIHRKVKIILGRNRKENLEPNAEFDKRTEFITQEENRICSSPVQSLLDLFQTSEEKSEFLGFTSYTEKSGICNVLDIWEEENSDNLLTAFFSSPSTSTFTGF
Casein kinase I isoform delta (Homo sapiens), sequence (P48730 whole entry, looked up, canonical isoform): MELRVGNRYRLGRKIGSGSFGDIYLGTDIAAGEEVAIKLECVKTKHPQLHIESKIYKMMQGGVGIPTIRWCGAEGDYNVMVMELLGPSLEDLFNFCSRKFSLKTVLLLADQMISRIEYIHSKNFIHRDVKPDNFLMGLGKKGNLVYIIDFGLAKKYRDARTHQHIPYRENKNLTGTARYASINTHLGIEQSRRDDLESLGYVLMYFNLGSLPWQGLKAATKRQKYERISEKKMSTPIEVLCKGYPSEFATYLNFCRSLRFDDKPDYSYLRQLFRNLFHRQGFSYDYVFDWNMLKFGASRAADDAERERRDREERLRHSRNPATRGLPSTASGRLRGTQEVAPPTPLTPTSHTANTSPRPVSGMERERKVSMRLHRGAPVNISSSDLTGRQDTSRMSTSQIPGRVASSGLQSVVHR

Structure (SMILES)	IC50 [1]	inhibition [2]	also measured
Cn1c(/C=C2\SC(=O)NC2=O)nc2ccccc21	> 10 µM	< 50%	
O=C1NC(=O)/C(=C/c2ccccn2)S1	> 10 µM	< 50%	
COc1cc(/C=C2\SC(=O)NC2=O)cc2c1OCO2	> 10 µM	< 50%	
CN(C)c1ccccc1/C=C1\SC(=O)NC1=O	9.22 µM	> 50%	Papp at 2.5 h [3]: > 3.07 ×10⁻⁶ cm/s; Activity [4]: Dose-dependent effect; Activity [5]: Toxic
O=C1NC(=O)/C(=C/c2ccco2)S1	> 10 µM	< 50%	
O=C1NC(=O)/C(=C/c2ccccc2)S1	> 10 µM	< 50%	
O=C1NC(=O)/C(=C/c2cccnc2)S1	8.75 µM	> 50%	
O=C1NC(=O)/C(=C/c2ccccc2F)S1	> 10 µM	< 50%	
O=C1NC(=O)/C(=C/c2cc3ccccc3s2)S1	7.47 µM	> 50%	Activity [6]: Non-Toxic; Papp at 2.5 h [3]: > 3.07 ×10⁻⁶ cm/s; Activity [5]: Toxic
O=C1NC(=O)/C(=C/c2ccc(F)cc2)S1	> 10 µM	< 50%	
CN(C)c1cccc(/C=C2\SC(=O)NC2=O)c1	8.54 µM	> 50%	Papp at 2.5 h [3]: > 3.07 ×10⁻⁶ cm/s; Activity [4]: Dose-dependent effect; Activity [5]: Toxic
CN(C)c1ccc(/C=C2\SC(=O)NC2=O)cc1	> 10 µM	< 50%	
O=C1NC(=O)/C(=C/c2cccc(O)c2)S1	> 10 µM	< 50%	
O=C1NC(=O)/C(=C/c2cccc(F)c2)S1	> 10 µM		
O=C1NC(=O)/C(=C/c2c(-c3ccccc3)[nH]c3ccccc23)S1	6.03 µM	> 50%	
COc1ccc(/C=C2\SC(=O)NC2=O)c(O)c1	7.08 µM	> 50%	
O=C1NC(=O)/C(=C/c2ccccc2OCc2ccccc2)S1	> 10 µM	< 50%	
O=C1NC(=O)/C(=C/c2ccccc2O)S1	> 10 µM	< 50%	

Structure (SMILES)	IC50 [1]	inhibition [2]	also measured
CCc1ccc(CCOc2ccc(CC3SC(=O)NC3=O)cc2)nc1 (stereo not given) [PIOGLITAZONE]			Activity [4]: Dose-dependent effect; Activity [5]: Toxic
O=C1NC(=O)/C(=C/c2cc3ccccc3o2)S1	> 10 µM	< 50%	
O=C1NC(=O)/C(=C/c2ccncc2)S1	1.42 µM	> 50%	
O=C1NC(=O)/C(=C/c2cccs2)S1	7.99 µM	> 50%	
O=C1NC(=O)/C(=C/c2ccc(-c3ccccc3)cc2)S1	> 10 µM	< 50%	
O=C1NC(=O)/C(=C/c2ccc3c(c2)OCCO3)S1	7.01 µM	> 50%	
CN(C)c1ccc(/C=C/C=C2\SC(=O)NC2=O)cc1	> 10 µM	< 50%	
COc1cc(/C=C2\SC(=O)NC2=O)ccc1O		> 50%	
O=C1NC(=O)/C(=C/c2ccc3ccccc3c2)S1	> 10 µM	< 50%	
COc1ccc2[nH]cc(/C=C3\SC(=O)NC3=O)c2c1	> 10 µM	< 50%	
COc1ccc2nc(Cl)c(/C=C3\SC(=O)NC3=O)cc2c1	3.55 µM	> 50%	
O=C1NC(=O)/C(=C/c2ccc(O)cc2)S1	8.99 µM	> 50%	
O=C1NC(=O)/C(=C/C=C/c2ccccc2)S1	> 10 µM	< 50%	
O=C1NC(=O)/C(=C/c2cc3ccccc3nc2Cl)S1	6.13 µM	> 50%	
O=C1NC(=O)/C(=C/c2c[nH]c3ccccc23)S1	4.93 µM	> 50%	Activity [6]: Non-Toxic; inhibition [7]: inactive; Papp at 2.5 h [3]: > 3.07 ×10⁻⁶ cm/s; Activity [8]: Toxic; inhibition [9]: Active; Activity [10]: Non-Toxic; IC50 [11]: 21 µM; inhibition [12]: inactive; inhibition [13]: 95%; inhibition [14]: Active; inhibition [15]: Active; inhibition [16]: inactive; inhibition [17]: Active
O=C1NC(=O)/C(=C/c2ccc(O)c([N+](=O)[O-])c2)S1	9.22 µM	> 50%	
O=C1NC(=O)/C(=C/c2c3ccccc3cc3ccccc23)S1	> 10 µM	< 50%	
